Data taken from ChEMBL document CHEMBL1926614, “Substituted thiazoles V. synthesis and antitumor activity of novel thiazolo[2,3-b]quinazoline and pyrido[4,3-d]thiazolo[3,2-a]pyrimidine analogues” (2012).

Columns and labels:
Type in all cases: functional
UACC-62 = assay: Growth inhibition of human UACC62 cells at 10 uM after 48 hrs by coulter counting; conditions: UACC-62, 48 h, read-out: GI
Summary of the method: (§1)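 Single-dose screen in the NCI 60 human tumor cell line panel (nine subpanels). Compounds dissolved in DMSO and diluted in phosphate buffered saline, keeping final DMSO below 1%. Added in duplicate wells to cells at 6 × 10⁴ cells/ml. Controls held PBS and DMSO at matching dilutions. Incubated at 37 °C, humidified, 5% CO₂. Reported as percent growth of treated cells.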

UACC-257 = assay: Growth inhibition of human UACC257 cells at 10 uM after 48 hrs by coulter counting; conditions: UACC-257, 48 h, read-out: GI; summary of the method: as §1
NCI-H522 = assay: Growth inhibition of human NCI-H522 cells at 10 uM after 48 hrs by coulter counting; conditions: NCI-H522, 48 h, read-out: GI
Summary of the method: (§2)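 Single-dose primary screen across the full NCI 60-cell-line panel. Stocks were made in DMSO and diluted in PBS to a final DMSO below 1%. Cultures at 6 × 10⁴ cells/ml were run in duplicate wells alongside PBS/DMSO vehicle controls at 37 °C in humidified 5% CO₂. Data were expressed as percent growth of treated cells.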

MDA-MB-435 = assay: Growth inhibition of human MDA-MB-435 cells at 10 uM after 48 hrs by coulter counting; conditions: MDA-MB-435, 48 h, read-out: GI; summary of the method: as §2
NCI-H23 = assay: Growth inhibition of human NCI-H23 cells at 10 uM after 48 hrs by coulter counting; conditions: NCI-H23, 48 h, read-out: GI; summary of the method: as §2
UO-31 = assay: Growth inhibition of human UO31 cells at 10 uM after 48 hrs by coulter counting; conditions: UO-31, 48 h, read-out: GI; summary of the method: as §1
T47D = assay: Growth inhibition of human T47D cells at 10 uM after 48 hrs by coulter counting; conditions: read-out: GI; summary of the method: as §1
TK-10 = assay: Growth inhibition of human TK10 cells at 10 uM after 48 hrs by coulter counting; conditions: TK-10, 48 h, read-out: GI; summary of the method: as §1
CAKI-1 = assay: Growth inhibition of human Caki1 cells at 10 uM after 48 hrs by coulter counting; conditions: CAKI-1, 48 h, read-out: GI; summary of the method: as §2
HL-60(TB) = assay: Growth inhibition of human HL-60(TB) cells at 10 uM after 48 hrs by coulter counting; conditions: HL-60, 48 h, read-out: GI
Summary of the method: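 Test compound was dissolved in DMSO and diluted in phosphate-buffered saline to a final DMSO level below 1%. Dilutions were plated in duplicate with cell culture at 6 × 10⁴ cells/ml. Vehicle controls held PBS and DMSO at matching dilutions. Incubation was at 37 °C, humidified, under 5% CO₂. Data were reported as percent growth of treated cells.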

MOLT-4 = assay: Growth inhibition of human MOLT4 cells at 10 uM after 48 hrs by coulter counting; conditions: MOLT-4, 48 h, read-out: GI; summary of the method: as §2
A498 = assay: Growth inhibition of human A498 cells at 10 uM after 48 hrs by coulter counting; conditions: A498, 48 h, read-out: GI; summary of the method: as §2
U-251 = assay: Growth inhibition of human U251 cells at 10 uM after 48 hrs by coulter counting; conditions: U-251, 48 h, read-out: GI; summary of the method: as §1
HCT-116 = assay: Growth inhibition of human HCT116 cells at 10 uM after 48 hrs by coulter counting; conditions: HCT-116, 48 h, read-out: GI; summary of the method: as §2
SK-MEL-5 = assay: Growth inhibition of human SK-MEL-5 cells at 10 uM after 48 hrs by coulter counting; conditions: SK-MEL-5, 48 h, read-out: GI; summary of the method: as §2
SN12C = assay: Growth inhibition of human SN12C cells at 10 uM after 48 hrs by coulter counting; conditions: read-out: GI; summary of the method: as §2
OVCAR-8 = assay: Growth inhibition of human OVCAR8 cells at 10 uM after 48 hrs by coulter counting; conditions: OVCAR-8, 48 h, read-out: GI; summary of the method: as §2
DU-145 = assay: Growth inhibition of human DU145 cells at 10 uM after 48 hrs by coulter counting; conditions: DU-145, 48 h, read-out: GI; summary of the method: as §2
SNB-19 = assay: Growth inhibition of human SNB19 cells at 10 uM after 48 hrs by coulter counting; conditions: SNB-19, 48 h, read-out: GI; summary of the method: as §2
M14 = assay: Growth inhibition of human M14 cells at 10 uM after 48 hrs by coulter counting; conditions: M14, 48 h, read-out: GI; summary of the method: as §2
RPMI-8226 = assay: Growth inhibition of human RPMI8226 cells at 10 uM after 48 hrs by coulter counting; conditions: RPMI-8226, 48 h, read-out: GI; summary of the method: as §2
[1] = Growth inhibition of human NCI-322M cells at 10 uM after 48 hrs by coulter counting; conditions: read-out: GI; summary of the method: as §2
EKVX = assay: Growth inhibition of human EKVX cells at 10 uM after 48 hrs by coulter counting; conditions: read-out: GI; summary of the method: as §2
SNB-75 = assay: Growth inhibition of human SNB75 cells at 10 uM after 48 hrs by coulter counting; conditions: SNB-75, 48 h, read-out: GI; summary of the method: as §2
CCRF-CEM = assay: Growth inhibition of human CCRF-CEM cells at 10 uM after 48 hrs by coulter counting; conditions: read-out: GI; summary of the method: as §2
HCT-15 = assay: Growth inhibition of human HCT15 cells at 10 uM after 48 hrs by coulter counting; conditions: HCT-15, 48 h, read-out: GI; summary of the method: as §2
KM12 = assay: Growth inhibition of human KM12 cells at 10 uM after 48 hrs by coulter counting; conditions: KM12, 48 h, read-out: GI; summary of the method: as §2
NCI/ADR-RES = assay: Growth inhibition of human NCI/ADR-RES cells at 10 uM after 48 hrs by coulter counting; conditions: read-out: GI; summary of the method: as §2
HOP-62 = assay: Growth inhibition of human HOP62 cells at 10 uM after 48 hrs by coulter counting; conditions: HOP-62, 48 h, read-out: GI; summary of the method: as §2
ACHN = assay: Growth inhibition of human ACHN cells at 10 uM after 48 hrs by coulter counting; conditions: read-out: GI; summary of the method: as §2
MCF7 = assay: Growth inhibition of human MCF7 cells at 10 uM after 48 hrs by coulter counting; conditions: MCF7, 48 h, read-out: GI; summary of the method: as §2
NCI-H460 = assay: Growth inhibition of human NCI-H460 cells at 10 uM after 48 hrs by coulter counting; conditions: NCI-H460, 48 h, read-out: GI; summary of the method: as §2
BT-549 = assay: Growth inhibition of human BT549 cells at 10 uM after 48 hrs by coulter counting; conditions: BT-549, 48 h, read-out: GI; summary of the method: as §2
HT-29 = assay: Growth inhibition of human HT-29 cells at 10 uM after 48 hrs by coulter counting; conditions: HT-29, 48 h, read-out: GI; summary of the method: as §2
SK-MEL-2 = assay: Growth inhibition of human SK-MEL-2 cells at 10 uM after 48 hrs by coulter counting; conditions: SK-MEL-2, 48 h, read-out: GI; summary of the method: as §2
A549 = assay: Growth inhibition of human A549 cells at 10 uM after 48 hrs by coulter counting; conditions: A549, 48 h, read-out: GI; summary of the method: as §2
K562 = assay: Growth inhibition of human K562 cells at 10 uM after 48 hrs by coulter counting; conditions: K562, 48 h, read-out: GI; summary of the method: as §2
SF-295 = assay: Growth inhibition of human SF295 cells at 10 uM after 48 hrs by coulter counting; conditions: SF-295, 48 h, read-out: GI; summary of the method: as §2
SF-268 = assay: Growth inhibition of human SF268 cells at 10 uM after 48 hrs by coulter counting; conditions: SF-268, 48 h, read-out: GI; summary of the method: as §2
786-0 = assay: Growth inhibition of human 786-0 cells at 10 uM after 48 hrs by coulter counting; conditions: 786-0, 48 h, read-out: GI; summary of the method: as §2
SK-MEL-28 = assay: Growth inhibition of human SK-MEL-28 cells at 10 uM after 48 hrs by coulter counting; conditions: SK-MEL-28, 48 h, read-out: GI; summary of the method: as §2
NCI-H226 = assay: Growth inhibition of human NCI-H226 cells at 10 uM after 48 hrs by coulter counting; conditions: NCI-H226, 48 h, read-out: GI; summary of the method: as §2
LOX IMVI = assay: Growth inhibition of human LOXIMVI cells at 10 uM after 48 hrs by coulter counting; conditions: read-out: GI; summary of the method: as §2

What does the source list for CCN1CC2=C(N=C3SC=C(C)N3C2c2ccc(OC)cc2)/C(=C/c2ccc(OC)cc2)C1 (stereo not drawn)?
inhibition of growth at 10 µM (UACC-62): > 10%; inhibition of growth at 10 µM (UACC-257): > 10%; inhibition of growth at 10 µM (NCI-H522): > 10%; inhibition of growth at 10 µM (MDA-MB-435): > 10%; inhibition of growth at 10 µM (NCI-H23): > 10%; inhibition of growth at 10 µM (UO-31): 35.5%; inhibition of growth at 10 µM (T47D): > 10%; inhibition of growth at 10 µM (TK-10): > 10%; inhibition of growth at 10 µM (CAKI-1): > 10%; inhibition of growth at 10 µM (HL-60(TB)): > 10%; inhibition of growth at 10 µM (MOLT-4): > 10%; inhibition of growth at 10 µM (A498): > 10%; inhibition of growth at 10 µM (U-251): > 10%; inhibition of growth at 10 µM (HCT-116): > 10%; inhibition of growth at 10 µM (SK-MEL-5): > 10%; inhibition of growth at 10 µM (SN12C): > 10%; inhibition of growth at 10 µM (OVCAR-8): > 10%; inhibition of growth at 10 µM (DU-145): > 10%; inhibition of growth at 10 µM (SNB-19): > 10%; inhibition of growth at 10 µM (M14): > 10%; inhibition of growth at 10 µM (RPMI-8226): > 10%; inhibition of growth at 10 µM [1]: > 10%; inhibition of growth at 10 µM (EKVX): > 10%; inhibition of growth at 10 µM (SNB-75): 12.5%; inhibition of growth at 10 µM (CCRF-CEM): > 10%; inhibition of growth at 10 µM (HCT-15): > 10%; inhibition of growth at 10 µM (KM12): > 10%; inhibition of growth at 10 µM (NCI/ADR-RES): > 10%; inhibition of growth at 10 µM (HOP-62): > 10%; inhibition of growth at 10 µM (ACHN): > 10%; inhibition of growth at 10 µM (MCF7): > 10%; inhibition of growth at 10 µM (NCI-H460): > 10%; inhibition of growth at 10 µM (BT-549): > 10%; inhibition of growth at 10 µM (HT-29): > 10%; inhibition of growth at 10 µM (SK-MEL-2): > 10%; inhibition of growth at 10 µM (A549): > 10%; inhibition of growth at 10 µM (K562): > 10%; inhibition of growth at 10 µM (SF-295): > 10%; inhibition of growth at 10 µM (SF-268): > 10%; inhibition of growth at 10 µM (786-0): > 10%; inhibition of growth at 10 µM (SK-MEL-28): > 10%; inhibition of growth at 10 µM (NCI-H226): > 10%; inhibition of growth at 10 µM (LOX IMVI): > 10%
